Experimental data taken from ChEMBL document CHEMBL1148779, “Synthesis and biological evaluation of imidazoquinoxalinones, imidazole analogues of pyrroloiminoquinone marine natural products” (J Med Chem, 2007).
Active and inactive are the calls of the source. The rule behind the calls is not given here.

Legend:
[1] = (§1) Growth inhibition of NCI60 cells; type: functional; details: Homo sapiens; for TGI: read-out: Log TGI (converted)
[2] = Toxicity in mouse at 400 mg/kg, ip; type: organism-based; parameters: dose 400 mg/kg, route intraperitoneal; details: in vivo
How it was run: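 Acute toxicity in mice: the drug was formulated so that 400 mg/kg IP was given in 1 mL. Single IP doses of 400, 200 and 100 mg/kg were given (1, 0.5, 0.25 mL/mouse), using the body weight and strain planned for the hollow fiber assay. Mice were followed for 14 days for morbidity (body weight loss) and mortality. If mice died, the dose was halved serially in single mice until a tolerated dose was reached.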

MDA-MB-435 = assay: Growth inhibition of human MDA-MB-435 cells; type: functional
MDA-N = assay: Growth inhibition of human MDA-N cells; type: functional
NCI60 = assay: as §1; type: functional; details: Homo sapiens
BT-549 = assay: Growth inhibition of human BT549 cells; type: functional
MDA-MB-231 = assay: Growth inhibition of human MDA-MB-231 cells; type: functional
A-431 = assay: Inhibition of human A431 cells; type: functional, cell-based
How it was run: (§2)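 MTT assay. HCT-116 cells were grown in McCoy's 5a with 10% FBS and 2 mM L-glutamine. A-431 cells were grown in DMEM with 10% FBS and 4 mM L-glutamine. Cells were plated at 10 000/well and dosed after 24 h. HCT-116 was tested at 0.3–100 µM and A-431 at 0.1–100 µM, for 48 h at 37 °C. MTT (final 0.3 mg/mL) was added for 3 h and formazan dissolved in DMSO. A570 was read and % cytotoxicity taken versus untreated control. Makaluvamine C at 10 µM was the positive control.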

HCT-116 = assay: Inhibition of human HCT116 cells; type: functional, cell-based; how it was run: as §2
Homo sapiens = species on record: Homo sapiens; assay: Inhibition of human recombinant topoisomerase 2
How it was run: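 Relaxation assay with recombinant human topoisomerase II (p170), 4 units, and 0.25 µg supercoiled pRYG DNA. Buffer: 50 mM Tris pH 8.0, 120 mM KCl, 10 mM MgCl2, 0.5 mM DTT, 0.5 mM ATP. Drug was added in varying amounts for 45 min at 37 °C. Reactions were stopped with SDS and proteinase K, then extracted with chloroform/isoamyl alcohol. Products were run on a 1% agarose gel and stained with ethidium bromide. Etoposide was the positive control.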

| SMILES | GI50 [1] [µM] | LC50 [1] [µM] | TGI [1] [µM] | further results |
| --- | --- | --- | --- | --- |
| NC1=CC2=NCCn3cnc(c32)C1=O | 4.57 | 35.5 | 12.3 |  |
| O=C1C(NCc2ccccc2)=CC2=NCCn3cnc1c32 | 0.617 | 14.8 | 2.82 | MTD [2]: 12.5 mg/kg |
| CC(=O)NC1=C(C)C(=O)c2nc(C)n3c2C1=NCC3 | 52.5 |  | 81.3 | GI50 (MDA-MB-435): 19.1 µM; GI50 (MDA-N): 18.6 µM; Activity (NCI60): inactive; GI50 (BT-549): < 0.01 µM; GI50 (MDA-MB-231): 12.9 µM |
| COCc1nc2c3n1CCN=C3C=C(N)C2=O |  |  |  | IC50 (A-431): 3 µM; IC50 (HCT-116): 3 µM |
| O=C1C(NCCO)=CC2=NCCn3cnc1c32 | 1.1 | 20 | 4.27 |  |
| COc1cc([C@@H]2c3cc4c(cc3[C@@H](O[C@@H]3O[C@@H]5CO[C@@H](C)O[C@H]5[C@H](O)[C@H]3O)[C@H]3COC(=O)[C@H]23)OCO4)cc(OC)c1O |  |  |  | Activity (Homo sapiens): Active |
| O=C1C(NCCc2ccc(O)cc2)=CC2=NCCn3cnc1c32 | 2.51 | 40.7 | 14.1 |  |
| O=C1C(NCCc2c[nH]c3ccccc23)=CC2=NCCn3cnc1c32 | 0.234 | 6.76 | 0.871 | Activity (Homo sapiens): Active |
| CC(=O)NC1=C(C)C(=O)c2nc(COC(C)=O)n3c2C1=NCC3 |  |  |  | Activity (NCI60): inactive |
| CC(=O)NC1=C(C)C(=O)c2ncn3c2C1=NCC3 | 46.8 |  |  | Activity (NCI60): inactive |
| O=C1C(NCCc2ccccc2)=CC2=NCCn3cnc1c32 | 0.166 | 5.5 | 1.07 |  |
